Activity calls are given as the source filed them.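 Rule for the calls: active = target-selective compounds that prevent over 30% of T7 phage killing of the bacteria in the dose series; inactive = the rest.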
Test: T7 phage susceptibility of EV36 E. coli – EV36 strain, set 4, selectivity assay for bacterial capsule biogenesis inhibitors, dose response (AID 504767)
Settings: series mostly up to 100 µM
Outline: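 Assay system: Escherichia coli EV36, a K1:K-12 hybrid strain; Signal: optical density at 600 nm, before and after phage; Medium: LB broth, overnight culture diluted 1:100; Timing: 1.5 h compound exposure at 37 °C with shaking, then 3 h post-phage; Dosing: concentration series from 100 µM down to 0.39 µM, 1% DMSO.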

outcome, inactive:
O=C(Nc1nc2c(Cl)cc(Cl)cc2s1)c1ccccn1
O=C(Nc1nc2c(F)cc(F)cc2s1)c1ccncc1
Cc1cc(C)c2nc(NC(=O)c3ccccn3)sc2c1
O=C(Nc1nc2ccc(F)cc2s1)c1ccccn1
O=C(Nc1nc2c(F)cccc2s1)c1ccccn1
O=C(Nc1nc2ccccc2s1)c1ccncc1
O=C(Nc1nc2c(F)cc(F)cc2s1)c1ccccc1
O=C(Nc1nc2c(F)cc(F)cc2s1)c1cccnc1
O=C(Nc1nc2ccccc2s1)c1cccnc1
